Data reported in BindingDB's records for doi:10.1016/j.bmc.2018.05.049 (2018).

Target: T1, Sodium- and chloride-dependent GABA transporter 2 (Mus musculus, UniProt P31649)
T1 sequence (P31649 whole entry): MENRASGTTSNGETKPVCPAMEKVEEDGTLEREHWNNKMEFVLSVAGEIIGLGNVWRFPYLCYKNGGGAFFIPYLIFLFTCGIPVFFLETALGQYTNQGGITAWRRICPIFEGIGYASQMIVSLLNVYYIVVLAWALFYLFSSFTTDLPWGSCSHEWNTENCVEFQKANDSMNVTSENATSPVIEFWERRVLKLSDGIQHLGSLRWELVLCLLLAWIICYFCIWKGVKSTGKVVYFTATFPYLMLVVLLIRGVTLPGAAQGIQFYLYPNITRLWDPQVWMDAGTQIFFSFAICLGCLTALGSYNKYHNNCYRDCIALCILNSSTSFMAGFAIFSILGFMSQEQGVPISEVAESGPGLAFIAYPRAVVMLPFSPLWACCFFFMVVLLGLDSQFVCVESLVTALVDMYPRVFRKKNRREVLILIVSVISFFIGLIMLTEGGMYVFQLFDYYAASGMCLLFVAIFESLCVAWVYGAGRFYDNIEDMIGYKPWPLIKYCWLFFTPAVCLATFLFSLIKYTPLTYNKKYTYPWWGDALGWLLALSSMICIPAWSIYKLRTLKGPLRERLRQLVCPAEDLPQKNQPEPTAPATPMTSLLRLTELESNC
Experiment: Inhibition of mouse GAT2 expressed in HEK293 cells assessed as decrease in [3H]GABA uptake preincubated for 25 mins followed by [3H]GABA addition measured after 10 mins by liquid scintillation counting analysis
How it was run: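 [³H]GABA uptake assay in HEK cells expressing the mGAT subtype named in the line, run in triplicate. Potencies are given as pIC₅₀ ± SEM. No SEM is given where only one triplicate measurement was made. Where 100 µM test compound left uptake at or above 50% (pIC₅₀ ≤ 4.00), the percent remaining [³H]GABA uptake at 100 µM is reported instead.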

Row | SMILES | IC50
1 | COc1ccc(C(OCCN2CCCC(C(=O)O)C2)(c2ccc(OC)cc2C)c2ccc(OC)cc2C)cc1 (centres undefined) | 32.4 µM
2 | COc1ccc(C(C#CCCN2CCCC(C(=O)O)C2)(c2ccc(OC)cc2)c2ccc(OC)cc2)cc1 (centres undefined) | 35.5 µM
3 | COc1ccc(C(C#CCN2CCCC(C(=O)O)C2)(c2ccc(OC)cc2)c2ccc3c(c2)OCO3)cc1 (centres undefined) | 41.7 µM
4 | COc1ccc(C(CC#CCN2CCCC(C(=O)O)C2)(c2ccc(OC)cc2)c2ccc(OC)cc2)cc1 (centres undefined) | 33.9 µM
